Experiments:
[1] = system: Plasma; assay: Antiplatelet activity against citreated rabbit platelet-rich plasma assessed as inhibition of thrombin-induced platelet aggregation at 150 uM by turbidimetric method; assay type: functional; conditions: Oryctolagus cuniculus
In short: (§1)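 PRP stirred at 900 rpm, 37 °C, 1 min; compound 150 µM or DMSO vehicle (0.5% v/v) added 1 min before agonist: ADP 5 µM, collagen 5 µg/mL, thrombin 2 nM or arachidonic acid 100 µM. Aggregation read turbidimetrically (Born method).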

[2] = system: Plasma; assay: Antiplatelet activity against citreated rabbit platelet-rich plasma assessed as inhibition of ADP-induced platelet aggregation at 150 uM by turbidimetric method; assay type: functional; conditions: Oryctolagus cuniculus; in short: as §1
[3] = system: Plasma; assay: Antiplatelet activity against citreated rabbit platelet-rich plasma assessed as thrombin-induced platelet aggregation at 150 uM by turbidimetric method; assay type: functional, Oryctolagus cuniculus; in short: as §1
[4] = system: Plasma; assay: Antiplatelet activity against citreated rabbit platelet-rich plasma assessed as collagen-induced platelet aggregation at 150 uM by turbidimetric method; assay type: functional, Oryctolagus cuniculus; in short: as §1
[5] = system: Plasma; assay: Antiplatelet activity against citreated rabbit platelet-rich plasma assessed as inhibition of collagen-induced platelet aggregation at 150 uM by turbidimetric method; assay type: functional; conditions: Oryctolagus cuniculus; in short: as §1
[6] = system: Mus musculus; assay: Antithrombotic activity against thrombin-induced pulmonary thromboembolism in mouse model assessed as survival at 100 umol/kg, po after 15 mins; assay type: functional; conditions: 0.25 h
[7] = system: Plasma; assay: Antiplatelet activity against citreated rabbit platelet-rich plasma assessed as inhibition of arachidonic acid-induced platelet aggregation at 150 uM by turbidimetric method; assay type: functional; conditions: Oryctolagus cuniculus; in short: as §1
[8] = system: Plasma; assay: Antiplatelet activity against citreated rabbit platelet-rich plasma assessed as ADP-induced platelet aggregation at 150 uM by turbidimetric method; assay type: functional, Oryctolagus cuniculus; in short: as §1

| Compound | inhibition at 150 µM [1] [%] | inhibition at 150 µM [2] [%] | Activity [3] [%] | Activity [4] [%] | inhibition at 150 µM [5] [%] | survival at 100 µmol/kg [6] [%] | inhibition at 150 µM [7] [%] | Activity [8] [%] |
| --- | --- | --- | --- | --- | --- | --- | --- | --- |
| Cc1cc2c(cc1S(=O)(=O)Oc1ccc(C(=O)N/N=C\c3ccc(C(=O)O)cc3)cc1)OCO2 | 100 | 0 | 0 | 59 | 25 | 80 | 90.8 | 100 |
| Cc1cc2c(cc1S(=O)(=O)Oc1ccccc1C(=O)N/N=C\c1ccc(C(=O)O)cc1)OCO2 | 80 | 0 | 11.9 | 100 | 0 | 80 | 0 | 100 |
| Cc1cc2c(cc1S(=O)(=O)Oc1cccc(/C=N/NC(=O)c3ccncc3)c1)OCO2 | 1.3 | 22 | 58.7 | 0 | 100 | – | 94.8 | 63.3 |
| Cc1cc2c(cc1S(=O)(=O)Oc1cccc(C(=O)N/N=C\c3ccc(C#N)cc3)c1)OCO2 | 2 | 32 | 58.3 | 0 | 100 | – | 100 | 54.9 |
| Cc1cc2c(cc1S(=O)(=O)Oc1cccc(C(=O)N/N=C\c3ccc(C(=O)O)cc3)c1)OCO2 | 95 | 0 | 2.9 | 100 | 0 | 53.3 | 0 | 100 |
| Cc1cc2c(cc1S(=O)(=O)Oc1cccc(C(=O)N/N=C\c3ccc([N+](=O)[O-])cc3)c1)OCO2 | 3 | 0 | 57.7 | 69.6 | 11.5 | – | 81.5 | 100 |
| Cc1cc2c(cc1S(=O)(=O)Oc1cccc(C(=O)N/N=C\c3ccncc3)c1)OCO2 | 72.5 | 0 | 16.4 | 59 | 25 | 33.3 | 82 | 100 |
| Cc1cc2c(cc1S(=O)(=O)Oc1cccc(C(=O)N/N=C\c3ccccc3)c1)OCO2 | 0 | 0 | 100 | 45.6 | 42 | – | 97 | 100 |
| Cc1cc2c(cc1S(=O)(=O)Oc1cccc(C(=O)N/N=C\c3ccc(N)cc3)c1)OCO2 | 2.2 | 0 | 58.2 | 49.2 | 37.5 | – | 80 | 100 |
| Cc1cc2c(cc1S(=O)(=O)Oc1cccc(C(=O)N/N=C\c3ccc(/C(N)=N\O)cc3)c1)OCO2 | 81 | 36 | 11.3 | 0 | 100 | – | 100 | 58.7 |
| CC(=O)Oc1ccccc1C(=O)O [ASPIRIN] | 82.7 | 7.9 | 10.3 | 17.5 | 77.7 | – | 71.6 | 74.8 |
